Source: ChEMBL document CHEMBL1806442, “Synthesis of novel alkyltriazole tagged pyrido[2,3-d]pyrimidine derivatives and their anticancer activity” (Eur J Med Chem, 2011)
≈ marks a conversion by molar mass, not a printed value.

What was measured:
Format in all cases: functional, cell-based
THP-1 = test: Cytotoxicity against human THP1 cells after 24 hrs by MTT assay; conditions: THP-1, 24 h
Summary of the method: (§1)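 Cells kept in RPMI-1640 with 10% heat-inactivated FBS, 1 mM NaHCO3, 2 mM L-glutamine and 100 units/ml antibiotic. Seeded at 2 × 10^4 per well in 0.1 ml, left overnight, then given graded compound from DMSO stocks for 24 h. MTT added for a further 3 h at 37 °C, formazan dissolved in DMSO and read at 570 nm. Percent viability inhibition taken against untreated control; IC50 from linear regression.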

COLO 205 = test: Cytotoxicity against human COLO205 cells after 24 hrs by MTT assay; conditions: COLO 205, 24 h; summary of the method: as §1
U-937 = test: Cytotoxicity against human U937 cells after 24 hrs by MTT assay; conditions: U-937, 24 h; summary of the method: as §1

| Compound | IC50 (THP-1) | IC50 (COLO 205) | IC50 (U-937) |
| --- | --- | --- | --- |
| O=c1c2c(C(F)(F)F)cc(-c3ccccc3)nc2ncn1Cc1cn(CCC(F)(F)C(F)(F)C(F)(F)C(F)(F)C(F)(F)C(F)(F)C(F)(F)C(F)(F)F)nn1 | 79.1 µg/mL (≈ 96.7 µM) | 163 µg/mL (≈ 199 µM) | > 200 µg/mL |
| CCCCCCCCCCn1cc(Cn2cnc3nc(-c4ccccc4)cc(C(F)(F)F)c3c2=O)nn1 | 16.9 µg/mL (≈ 33 µM) | 19.2 µg/mL (≈ 37.6 µM) | 8.16 µg/mL (≈ 15.9 µM) |
| Cc1nc2nc(-c3ccccc3)cc(C(F)(F)F)c2c(=O)n1Cc1cn(CCC(F)(F)C(F)(F)C(F)(F)C(F)(F)C(F)(F)C(F)(F)F)nn1 | > 200 µg/mL | > 200 µg/mL | > 200 µg/mL |
| Cc1nc2nc(-c3ccccc3)cc(C(F)(F)F)c2c(=O)n1Cc1cn(CCC(F)(F)C(F)(F)C(F)(F)C(F)(F)C(F)(F)C(F)(F)C(F)(F)C(F)(F)F)nn1 | > 200 µg/mL | > 200 µg/mL | 124 µg/mL (≈ 149 µM) |
| CCCCCCCCCCn1cc(Cn2c(C)nc3nc(-c4ccccc4)cc(C(F)(F)F)c3c2=O)nn1 | 11.3 µg/mL (≈ 21.4 µM) | 15 µg/mL (≈ 28.5 µM) | 6.2 µg/mL (≈ 11.8 µM) |
| Cc1nc2nc(-c3ccccc3)cc(C(F)(F)F)c2c(=O)n1Cc1cn(-c2ccccc2)nn1 | > 200 µg/mL | > 200 µg/mL | > 200 µg/mL |
| CCc1nc2nc(-c3ccccc3)cc(C(F)(F)F)c2c(=O)n1Cc1cn(CCC(F)(F)C(F)(F)C(F)(F)C(F)(F)C(F)(F)C(F)(F)F)nn1 | > 200 µg/mL | > 200 µg/mL | > 200 µg/mL |
| CCc1nc2nc(-c3ccccc3)cc(C(F)(F)F)c2c(=O)n1Cc1cn(CCC(F)(F)C(F)(F)C(F)(F)C(F)(F)C(F)(F)C(F)(F)C(F)(F)C(F)(F)F)nn1 | > 200 µg/mL | > 200 µg/mL | > 200 µg/mL |
| CCCCCCCCCCn1cc(Cn2c(CC)nc3nc(-c4ccccc4)cc(C(F)(F)F)c3c2=O)nn1 | 82.6 µg/mL (≈ 153 µM) | > 200 µg/mL | 17.8 µg/mL (≈ 33 µM) |
| CC(C)c1nc2nc(-c3ccccc3)cc(C(F)(F)F)c2c(=O)n1Cc1cn(CCC(F)(F)C(F)(F)C(F)(F)C(F)(F)C(F)(F)C(F)(F)C(F)(F)C(F)(F)F)nn1 | 142 µg/mL (≈ 165 µM) | > 200 µg/mL | 8.35 µg/mL (≈ 9.7 µM) |
| CCCCCCc1nc2nc(-c3ccccc3)cc(C(F)(F)F)c2c(=O)n1Cc1cn(CCC(F)(F)C(F)(F)C(F)(F)C(F)(F)C(F)(F)C(F)(F)F)nn1 | > 200 µg/mL | 132 µg/mL (≈ 165 µM) | 7.56 µg/mL (≈ 9.42 µM) |
| CCCCCCc1nc2nc(-c3ccccc3)cc(C(F)(F)F)c2c(=O)n1Cc1cn(CCC(F)(F)C(F)(F)C(F)(F)C(F)(F)C(F)(F)C(F)(F)C(F)(F)C(F)(F)F)nn1 | > 200 µg/mL | > 200 µg/mL | > 200 µg/mL |
| Cc1nc(OCc2cn(CCC(F)(F)C(F)(F)C(F)(F)C(F)(F)C(F)(F)C(F)(F)C(F)(F)C(F)(F)F)nn2)c2c(C(F)(F)F)cc(-c3ccccc3)nc2n1 | 107 µg/mL (≈ 129 µM) | > 200 µg/mL | 22.4 µg/mL (≈ 26.9 µM) |
| CCc1nc(OCc2cn(CCC(F)(F)C(F)(F)C(F)(F)C(F)(F)C(F)(F)C(F)(F)F)nn2)c2c(C(F)(F)F)cc(-c3ccccc3)nc2n1 | > 200 µg/mL | > 200 µg/mL | 9.22 µg/mL (≈ 12.4 µM) |
| FC(F)(F)c1cc(-c2ccccc2)nc2nc(-c3ccccc3)nc(OCc3cn(CCC(F)(F)C(F)(F)C(F)(F)C(F)(F)C(F)(F)C(F)(F)C(F)(F)C(F)(F)F)nn3)c12 | > 200 µg/mL | > 200 µg/mL | 44.4 µg/mL (≈ 49.6 µM) |
| COc1cc([C@@H]2c3cc4c(cc3[C@@H](O[C@@H]3O[C@@H]5CO[C@@H](C)O[C@H]5[C@H](O)[C@H]3O)[C@H]3COC(=O)[C@H]23)OCO4)cc(OC)c1O [ETOPOSIDE] | 2.16 µg/mL (≈ 3.67 µM) | 7.24 µg/mL (≈ 12.3 µM) | 17.9 µg/mL (≈ 30.5 µM) |
